The text below walks through data of ChEMBL document CHEMBL1145066, “Novel pyrone side tetracyclic psoralen derivatives: synthesis and photobiological evaluation” (J Med Chem, 2003).

A word on the IC50: it is the point on the concentration scale where inhibition reaches its midpoint. Low values mean greater potency, high ones weaker potency.

For one test, the species on record is Cavia porcellus. Description: Skin Phototoxicity was tested on depilated Guinea Pigs (outbred Dunkin - Hartley strain) and erythema intensity was measured; Absent. The test is classed as functional, organism-based.
In test [1] the test system is HL-60. Description: Antiproliferative activity against HL-60 (human promyelocytic leukemic cells) after exposure to UV light. It counts as functional, cell-based. Put shortly: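 HL-60 cells grown in RPMI 1640 with 15% heat-inactivated FCS at 37 °C, 5% CO2. 10^5 cells/well were incubated 24 h, then test agent was added at various concentrations in complete medium. After 1 h in the dark, cells received a UVA dose of 0.793 J cm^-2 (lamps emitting >90% at 365 nm) and were incubated 24 h more. Viability was read by trypan blue; IC50 is the 50% reduction in cell number versus control cultures.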

The subject of test [2] is HL-60. In words: Antiproliferative activity against HL-60 (human promyelocytic leukemic cells) in dark condition. It counts as functional, cell-based.
Test [3] has as its system HeLa. Description: Antiproliferative activity against HeLa (human cervix adenocarcinoma cells) after exposure to UV light. It counts as functional, cell-based. Put shortly: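 HeLa cells grown in F-12 with 10% heat-inactivated FCS at 37 °C, 5% CO2. 10^5 cells/well were incubated 24 h, switched to phenol-red-free DMEM, and given various agent concentrations. After 1 h they were irradiated with UVA at 0.793 J cm^-2 (365 nm lamps). Drug medium was then removed, and cells were kept 24 h in complete F-12. Trypan blue counts gave IC50 versus control.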

Test [4] relates to HeLa. Description: Antiproliferative activity against HeLa (human cervix adenocarcinoma cells) in dark condition. The test is classed as functional, cell-based. The method in brief: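 Dark control on HeLa (F-12, 10% FCS, 37 °C, 5% CO2). 10^5 cells/well were seeded and, after 24 h, given phenol-red-free DMEM with various agent concentrations. No irradiation was applied, and compound was not washed out; cells were kept 24 h in complete F-12 with compound. Viability was by trypan blue; IC50 is the 50% drop in cell number relative to control cultures.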

The structures appear in SMILES notation. Calls of active or inactive are those of the source. The rule behind the calls is not given here.

On to `Cc1coc2c(OCCCN(C)C)c3oc(=O)c4c(c3cc12)CCCC4`, for which the Erythema intensity result in the test listed under Cavia porcellus was “inactive”. The half-inhibitory concentration (IC50) in the test on HL-60 [1] is 0.95 µM; in the test on HL-60 [2], 16 µM; with HeLa [3] it was 0.68 µM; in the test with HeLa [4], more than 20 µM.

For `Cc1coc2c(O)c3oc(=O)c4c(c3cc12)CCCC4`, in the test filed under Cavia porcellus, the Erythema intensity result was “inactive”. The IC50 is 17 µM with HL-60 [1], more than 20 µM in the test with HL-60 [2], 17.4 µM in the test with HeLa [3] and more than 20 µM with HeLa [4].

On to `COc1c2occc2cc2ccc(=O)oc12` [METHOXSALEN], for which the IC50 with HL-60 [2] and with HeLa [4] was more than 20 µM each time.

For the compound `COc1c2occ(C)c2cc2c1oc(=O)c1ccccc12`, the Erythema intensity result in the test listed under Cavia porcellus was “inactive”. The IC50 in the test on HL-60 [1] is 11.8 µM; with HL-60 [2], more than 20 µM; with HeLa [3], more than 20 µM; with HeLa [4] it was more than 20 µM.

On to `Cc1coc2c(OCCCN(C)C)c3oc(=O)c4ccccc4c3cc12`, for which the Erythema intensity result in the test listed under Cavia porcellus was “inactive”. For the same compound, the half-inhibitory concentration (IC50) with HL-60 [1] is 0.67 µM; in the test with HL-60 [2], 9.9 µM; with HeLa [3] it was 0.64 µM; with HeLa [4], more than 20 µM.

On to `Cc1coc2c(O)c3oc(=O)c4ccccc4c3cc12`, for which the Erythema intensity result in the test listed under Cavia porcellus was “inactive”. Moreover, the half-inhibitory concentration (IC50) in the test with HL-60 [1], in the test with HL-60 [2], in the test with HeLa [3] and in the test with HeLa [4] was more than 20 µM in each case.

Take `COc1c2occ(C)c2cc2c3c(c(=O)oc12)CCCC3`: the Erythema intensity result in the test listed under Cavia porcellus is “inactive”. For the same compound, the IC50 was 13 µM with HL-60 [1], more than 20 µM in the test on HL-60 [2], 15.7 µM in the test on HeLa [3] and more than 20 µM with HeLa [4].
